Laboratory results taken from PubChem BioAssay.
The source made the active and inactive calls.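 The calls were made as follows, unless noted: active = viability at or below 10% of carrier control in both of two separate runs; inconclusive = viability at or below 10% in only one of the two runs; inactive = the rest.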

Tests used:
[1] = reducers of endogenous Her2 protein level, primary screen, SKBR3 breast tumor cells, AlphaScreen, ATP viability (AID 461;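 active = Her2 level under about 52% in both replicate screens, with viability over 70% of control, limit read from the data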;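 as to Her2 level: lower value means less Her2 protein in the cells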;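 as to viability: percent of carrier control wells set as 100% viability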); details: 18-24 h, measured here: SKBR3 viability, ATP luminescence, at 10 µM
[2] = biological target: Receptor tyrosine-protein kinase erbB-2 (Homo sapiens) (UniProt P04626); test: as above; details: 18-24 h, at 10 µM, stronger effect = lower value
[3] = SK-BR-3 cell growth inhibitors, pilot screen, 24 h, human (AID 572); details: SK-BR-3 viability, CellTiter-Glo luminescence, at 10 µM, stronger effect = lower value;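 also: compound exposure lasted between 18 and 24 h rather than exactly 24 h; 100% = carrier-treated control wells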
[4] = HUVEC growth inhibition – cell-based, human, primary screen (AID 575;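 active = viability at or below 30% in both replicate assays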;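 also: 100% = median of untreated cell wells with 0.1% DMSO on each plate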); details: HUVEC proliferation, CellTiter-Glo luminescence, 72 h; at 10 µM; stronger effect = lower value
How it was run: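 Material: primary human umbilical vein endothelial cells / Schedule: 72 h exposure, 37 °C, 5% CO2, 30 min RT equilibration / Signal: ATP-based CellTiter-Glo luminescent read / Read-out basis: percent of median DMSO-control luminescence / Control set: 32 DMSO-only cell-control wells (high), 32 MePR drug-control wells (low) per plate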

[5] = growth inhibitors of H69AR lung tumor, primary screen, human, duplicate replicates (AID 580;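 active = viability at or under a set limit in both replicates, limit being median viability minus 3 SD, cut at about 48% in these data, passing the limit was not always enough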;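 also: 100% = mean luminescence of untreated wells and 0% = no signal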); details: H69AR lung tumor cells viability, ATP luminescence, 72 h; at 10 µM; stronger effect = lower value
[6] = reversal of MRP1-mediated doxorubicin resistance, pilot screen, H69AR cells, doxorubicin co-treatment (AID 601;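 active = viability loss from added drug above about 55%, and viability with drug at most 40%, in both replicates, limit read from the data, passing the limit was not always enough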); details: CellTiter-Glo, 72 h, at 10 µM; for differential viability (reversal): stronger effect = higher value
[7] = 384-well plate pilot, post-Golgi transport modulator project, inhibition of yeast transport mutant growth (AID 636; in the data active = inhibition above about 31%); details: absorbance 615 nm, about 18 h, stronger effect = higher value
[8] = growth suppression of yeast trafficking mutant, preliminary HTS, modulators of trafficking downstream of Golgi apparatus project, 1536-format plate, OD 615 nm (AID 637; in the data active = inhibition above about 30%); details: yeast transport mutant growth, absorbance 615 nm, 18 h; stronger effect = higher value
[9] = H69AR cells + 2 uM doxorubicin, measured here: viability with 2 uM doxorubicin, stronger effect = lower value
[10] = H69AR cells, compound alone cytotoxicity

Chain of Receptor tyrosine-protein kinase erbB-2 (Homo sapiens) (P04626 whole entry, looked up): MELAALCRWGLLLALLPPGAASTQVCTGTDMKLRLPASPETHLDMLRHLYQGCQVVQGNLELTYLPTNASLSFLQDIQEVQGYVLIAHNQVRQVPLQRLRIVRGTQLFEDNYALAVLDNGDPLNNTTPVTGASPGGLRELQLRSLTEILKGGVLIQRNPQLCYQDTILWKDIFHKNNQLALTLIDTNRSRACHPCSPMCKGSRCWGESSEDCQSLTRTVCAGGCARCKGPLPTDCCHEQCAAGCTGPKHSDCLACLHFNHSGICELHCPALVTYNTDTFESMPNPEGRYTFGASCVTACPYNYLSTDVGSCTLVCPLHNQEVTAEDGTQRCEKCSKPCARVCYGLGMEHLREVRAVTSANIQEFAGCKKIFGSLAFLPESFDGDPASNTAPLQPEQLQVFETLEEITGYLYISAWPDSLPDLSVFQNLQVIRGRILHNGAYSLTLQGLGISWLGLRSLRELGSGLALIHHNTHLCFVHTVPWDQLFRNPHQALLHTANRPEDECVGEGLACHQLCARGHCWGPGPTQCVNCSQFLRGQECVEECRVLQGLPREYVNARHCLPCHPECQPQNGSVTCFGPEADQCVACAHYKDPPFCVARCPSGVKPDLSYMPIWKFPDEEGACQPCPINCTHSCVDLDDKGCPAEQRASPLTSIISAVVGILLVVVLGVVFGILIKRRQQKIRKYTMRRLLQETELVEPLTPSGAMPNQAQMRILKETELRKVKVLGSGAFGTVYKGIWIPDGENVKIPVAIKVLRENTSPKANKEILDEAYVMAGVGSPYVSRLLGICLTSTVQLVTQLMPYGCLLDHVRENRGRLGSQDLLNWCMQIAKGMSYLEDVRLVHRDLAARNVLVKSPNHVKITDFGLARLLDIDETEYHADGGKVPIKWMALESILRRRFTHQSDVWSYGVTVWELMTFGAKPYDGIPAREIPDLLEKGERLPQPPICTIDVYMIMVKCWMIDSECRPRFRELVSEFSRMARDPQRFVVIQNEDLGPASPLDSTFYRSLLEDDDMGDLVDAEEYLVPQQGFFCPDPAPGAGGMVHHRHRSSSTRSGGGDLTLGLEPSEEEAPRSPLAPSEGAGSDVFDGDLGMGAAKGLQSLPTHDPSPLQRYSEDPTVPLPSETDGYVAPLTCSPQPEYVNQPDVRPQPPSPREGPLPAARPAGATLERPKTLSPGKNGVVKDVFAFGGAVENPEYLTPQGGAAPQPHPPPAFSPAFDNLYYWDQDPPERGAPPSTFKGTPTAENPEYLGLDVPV

SMILES | viability [1] [%] | Her2 level [2] | viability [3] | viability [4] | viability [5] | differential viability (reversal) ([6]; H69AR cells + 2 uM doxorubicin) | viability [6, 9] [%] | viability [6, 10] [%] | inhibition [7] | inhibition [8]
CN(Cc1nc(-c2ccncc2)no1)S(=O)(=O)c1ccccc1 | 99.5 | 79% (inactive) | 99.5% (inactive) | 96.3% (inactive) | 95.7% (inactive) | 7.03% (inactive) | 88.7 | 95.7 | -7.57% (inactive) | 0.79% (inactive)
CC(=O)c1c(C)[nH]c(C(=O)Nc2ccc3c(c2)OCCO3)c1C | 102 | 92% (inactive) | 102% (inactive) | 86.1% (inactive) | 92.9% (inactive) | 18.1% (inactive) | 74.8 | 92.9 | -0.26% (inactive) | 2.42% (inactive)
COC(=O)c1c(NC(=O)CSc2nnc(-c3cccnc3)n2Cc2ccco2)sc(C)c1C | 87 | 77% (inactive) | 87% (inactive) | 71.5% (inactive) | 83.7% (inactive) | 9.16% (inactive) | 74.5 | 83.7 | -5.14% (inactive) | -6.03% (inactive)
Cc1oc(-c2ccccc2F)nc1CS(=O)(=O)CC(=O)NCc1ccco1 | 116 | 124% (inactive) | 116% (inactive) | 85.9% (inactive) | 93.8% (inactive) | 7.03% (inactive) | 86.8 | 93.8 | -3.2% (inactive) | -2.62% (inactive)
O=[n+]1c2c(n([O-])c3cc(F)c(N4CCCC4)cc31)CCC2 | 101 | 86.5% (inactive) | 101% (inactive) | 90.6% (inactive) | 74% (inactive) | 5.59% (inactive) | 68.4 | 74 | -2.57% (inactive) | 1.9% (inactive)
COC(=O)Cc1csc(N)n1 | 95 | 82.5% (inactive) | 95% (inactive) | 90.1% (inactive) | 93% (inactive) | 4.79% (inactive) | 88.2 | 93 | 0.92% (inactive) | -3.27% (inactive)
CCOC(=O)c1c(C)oc2ccc(OCC(N)=O)cc12 | 120 | 95% (inactive) | 120% (inactive) | 72.3% (inactive) | 97.1% (inactive) | 1.68% (inactive) | 95.4 | 97.1 | -0.79% (inactive) | -5.4% (inactive)
Cc1ccc(S(=O)(=O)N2CCN(CCO)CC2)cc1-c1nnc2c3ccccc3c(C)nn12 | 104 | 94% (inactive) | 104% (inactive) | 99.4% (inactive) | 96.2% (inactive) | 2.01% (inactive) | 94.2 | 96.2 | -5.07% (inactive) | -2.79% (inactive)
CCOC(=O)c1ccc(NC(=O)CCc2nc(-c3cccc(C)c3)no2)cc1 | 114 | 97.5% (inactive) | 114% (inactive) | 40.8% (inactive) | 86.2% (inactive) | -12.8% (inactive) | 99.1 | 86.2 | 0.41% (inactive) | 13% (inactive)
CCOC(=O)N1CCN(C(=O)c2ccc3c(SCC(=O)O)c4c(nc3c2)CCCC4)CC1 | 95.5 | 92.5% (inactive) | 95.5% (inactive) | 93.8% (inactive) | 100% (inactive) | 6.52% (inactive) | 93.9 | 100 | 0.13% (inactive) | 22.3% (inactive)
CCN(CC)CCN1C(=O)C(=O)/C(=C(/O)c2c(C)[nH]c(C(=O)OC)c2C)C1c1ccccc1OC (stereo not given) | 104 | 117% (inactive) | 104% (inactive) | 84.6% (inactive) | 68.3% (inactive) | -21.3% (inactive) | 89.5 | 68.3 | -0.26% (inactive) | -4.5% (inactive)
Cc1nc2ccc(NC(=O)N3CCC(c4ccccc4)C3)cc2nc1C (stereo not given) | 101 | 93.5% (inactive) | 101% (inactive) | 57.7% (inactive) | 74.8% (inactive) | 9.41% (inactive) | 65.4 | 74.8 | -4.21% (inactive) | -1.43% (inactive)
O=C(CCN1CCc2ccccc2C1)Nc1ccc2c(c1)OCO2 | 88.5 | 94% (inactive) | 88.5% (inactive) | 84.4% (inactive) | 87.1% (inactive) | -18.3% (inactive) | 105 | 87.1 | -4.4% (inactive) | 0.81% (inactive)
